As a reminder, the IC50 is the concentration needed to halve the response being measured. As usually defined, the half-life is the time in which the quantity being followed falls by half. Read a high half-life as slow decline. For orientation: bioavailability means dose-corrected exposure relative to a reference, in per cent. As a reminder, the Cmax is the maximum level reached in the sampled fluid or tissue. Broadly, the ED50 is the dose that gives a 50% effect, or the effect in half of the subjects. What is called solubility is how much of the substance goes into solution per volume.

Molecules are shown by their SMILES. In brackets after ≈: the same amount, converted by molar mass.

One data set has as its target T1, Progesterone receptor (Homo sapiens, UniProt P06401).
T1 sequence (P06401 whole entry): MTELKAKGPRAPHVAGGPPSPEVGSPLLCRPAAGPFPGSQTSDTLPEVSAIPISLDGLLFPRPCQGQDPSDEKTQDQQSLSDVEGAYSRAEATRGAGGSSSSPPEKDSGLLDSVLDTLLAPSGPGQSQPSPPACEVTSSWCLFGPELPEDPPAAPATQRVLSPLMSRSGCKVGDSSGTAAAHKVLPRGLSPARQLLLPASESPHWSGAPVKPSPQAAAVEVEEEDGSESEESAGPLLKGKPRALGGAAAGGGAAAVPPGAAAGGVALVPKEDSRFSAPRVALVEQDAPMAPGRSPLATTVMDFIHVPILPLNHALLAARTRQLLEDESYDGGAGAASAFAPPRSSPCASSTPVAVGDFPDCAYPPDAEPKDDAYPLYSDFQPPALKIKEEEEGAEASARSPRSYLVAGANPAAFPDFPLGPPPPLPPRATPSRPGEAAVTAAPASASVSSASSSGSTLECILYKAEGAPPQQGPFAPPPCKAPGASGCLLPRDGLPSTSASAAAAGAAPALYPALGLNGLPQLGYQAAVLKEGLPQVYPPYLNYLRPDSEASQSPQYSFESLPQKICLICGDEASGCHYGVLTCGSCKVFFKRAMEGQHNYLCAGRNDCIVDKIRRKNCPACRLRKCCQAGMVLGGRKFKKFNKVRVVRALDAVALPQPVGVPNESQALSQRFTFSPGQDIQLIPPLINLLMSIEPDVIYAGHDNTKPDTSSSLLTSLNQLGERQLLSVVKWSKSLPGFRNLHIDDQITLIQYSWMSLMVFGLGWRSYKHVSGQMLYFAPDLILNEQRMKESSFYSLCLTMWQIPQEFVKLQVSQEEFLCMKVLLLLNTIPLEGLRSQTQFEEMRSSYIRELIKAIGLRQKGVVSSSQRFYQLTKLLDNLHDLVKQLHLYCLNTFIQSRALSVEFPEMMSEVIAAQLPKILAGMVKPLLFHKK
In words: Competitive binding affinity to progesterone receptor (unknown origin) expressed in baculovirus-infected cell system after 1 hr by fluorescence polarization assay in presence of tetramethylrhodamine-labeled RU-486. The gist of the method: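 PR from lysate of insect cells infected with receptor baculovirus alone, diluted 13-fold. Probe 5 nM tetramethylrhodamine-labeled RU-486 in pH 7.4 TES/KCl/molybdate buffer with 1% DMSO. 1 h at room temperature in the dark, then fluorescence polarization (ex 550/em 580 nm). Background set with 2 μM RU-486. IC50 from duplicate 11-point curves, four-parameter logistic fit, mean of at least two determinations.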
Background: Fluorescence polarisation rises when a labelled molecule tumbles more slowly, as on binding a larger partner.

A short description of data set [1]: Half life in rat at 2 mg/kg, iv and 30 mg/kg, po. The class given is ADME, organism-based. As to conditions: in vivo. The gist of the method: (§1)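 Rat PK: 2 mg/kg iv in 80/20 PEG/water and 30 mg/kg po in 80/18/2 PEG/water/Tween.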
Data set [2] has as its system Mus musculus. Description: Toxicity in collagen-induced B10.RIII mouse arthritis model assessed as change in free fatty acid level at 100 mg/kg, po qd for 35 days relative to 30% cremophor-treated control. The class given is organism-based. The note with it: in vivo, 840 h. The arrangement: dose 100 mg/kg, route oral. A digest of the protocol:
(§2)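 Female B10.RIII mice were immunized with porcine type II collagen in complete Freund's adjuvant, enrolled at arthritis onset (10/group), and dosed orally once daily for five weeks in 30% cremophor vehicle. Four paws were scored 1–4 (max 16), as AUC. Serum biomarkers were taken at day 35. Femur cortical thickness was measured by microCT in non-immunized, age-matched mice dosed identically.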

Data set [3] concerns Mus musculus. Description: Toxicity in collagen-induced B10.RIII mouse arthritis model assessed as change in insulin level at 100 mg/kg, po qd for 35 days relative to 30% cremophor-treated control. The class given is organism-based. The arrangement: dose 100 mg/kg, route oral. As to conditions: in vivo, 840 h. The gist of the method: as §2
Data set [4] in a line: Oral bioavailability in rat at 30 mg/kg. As to conditions: in vivo. The class given is ADME, organism-based.
Data set [5] can be described thus: Cmax in B10.RIII mouse at 100 mg/kg, po. The class given is ADME, organism-based. The arrangement: dose 100 mg/kg, route oral. As to conditions: in vivo. A digest of the protocol:
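Plasma levels measured in satellite B10.RIII mice (n = 3) after a single 100 mg/kg oral dose.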

For data set [6], the system named is Mus musculus. Description: Antiinflammatory activity in po dosed Balb/c mouse assessed as inhibition of LPS-induced TNFalpha production administered 60 mins prior to LPS challenge measured after 1 hr by […]. The class given is functional.
Data set [7] is described as follows: Volume of distribution at steady state in rat at 2 mg/kg, iv and 30 mg/kg, po. The note with it: in vivo, read-out: Vdss. The class given is ADME, organism-based. A digest of the protocol:
as §1

Data set [8] has as its system Mus musculus. Description: Toxicity in collagen-induced B10.RIII mouse arthritis model assessed as change in AUC at 100 mg/kg, po qd for 35 days relative to 30% cremophor-treated control. The class given is organism-based. More on the design: dose 100 mg/kg, route oral. As to conditions: in vivo, 840 h. The gist of the method:
as §2

Data set [9] concerns Mus musculus. Description: Toxicity in collagen-induced B10.RIII mouse arthritis model assessed as change in body fat at 100 mg/kg, po qd for 35 days relative to 30% cremophor-treated control. The class given is organism-based. More on the design: dose 100 mg/kg, route oral. The note with it: in vivo, 840 h. A digest of the protocol: as §2
Data set [10] has as its system Rattus norvegicus. In words: Clearance in rat at 2 mg/kg, iv and 30 mg/kg, po. The class given is ADME, organism-based. The note with it: in vivo. The gist of the method: as §1
Data set [11] in a line: Aqueous solubility of the compound in buffer at pH 7. The class given is physicochemical.
The nature of data set [12]: Permeability across human Caco2 cells. The class given is ADME, cell-based. The note with it: Caco-2, read-out: permeability. A general note: Passage across Caco-2 layers is used to estimate intestinal permeability.
The test system of data set [13] is Rattus norvegicus. Description: Clearance in rat at 5 mg/kg, iv and 30 mg/kg, po. The class given is ADME, organism-based. The note with it: in vivo. The gist of the method: (§3)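 Rat PK: 5 mg/kg iv in 80/20 PEG/water and 30 mg/kg po in 80/18/2 PEG/water/Tween.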
Data set [14] is described as follows: Half life in rat at 5 mg/kg, iv and 30 mg/kg, po. The class given is ADME, organism-based. As to conditions: in vivo. The gist of the method: as §3
Data set [15] has as its system Mus musculus. In words: Toxicity in nonimmunized, nondiseased mouse assessed as change in femur cortical thickness at 100 mg/kg, po qd for 35 days relative to 1% methylcellulose-treated control. The note with it: in vivo, 840 h.
Data set [16] relates to Mus musculus. In words: Toxicity in collagen-induced B10.RIII mouse arthritis model assessed as change in insulin level at 100 mg/kg, po qd for 35 days relative to 1% methylcellulose-treated control. The class given is organism-based. The arrangement: dose 100 mg/kg, route oral. The note with it: in vivo, 840 h. A digest of the protocol:
(§4)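 Female B10.RIII mice were immunized at 12–15 weeks with porcine type II collagen emulsified in complete Freund's adjuvant (100 μg intradermal, tail base). Animals were enrolled at first arthritis signs, 10 per group, and dosed orally once daily for five weeks in 1% methylcellulose. Paws were scored 1–4 each (max 16), with AUC taken. Serum was collected at day 35. Femur cortical thickness was measured by microCT in non-immunized, age-matched mice given the same dosing.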

The subject of data set [17] is Mus musculus. Description: Toxicity in collagen-induced B10.RIII mouse arthritis model assessed as change in AUC at 100 mg/kg, po qd for 35 days relative to 1% methylcellulose-treated control. The class given is organism-based. The arrangement: dose 100 mg/kg, route oral. The note with it: in vivo, 840 h. The gist of the method: as §4
A short description of data set [18]: Volume of distribution at steady state in rat at 5 mg/kg, iv and 30 mg/kg, po. The class given is ADME, organism-based. The note with it: in vivo, read-out: Vdss. The gist of the method: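 Rat pharmacokinetics: single intravenous dose of 5 mg/kg in 80/20 PEG/water, plus a separate oral dose of 30 mg/kg in 80/18/2 PEG/water/Tween. Steady-state volume of distribution is from the iv arm; clearance, half-life and oral bioavailability come from the same study.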

The test system of data set [19] is Mus musculus. Description: Toxicity in collagen-induced B10.RIII mouse arthritis model assessed as change in triglyceride level at 100 mg/kg, po qd for 35 days relative to 1% methylcellulose-treated control. The note with it: in vivo, 840 h. The class given is organism-based. The arrangement: dose 100 mg/kg, route oral. The gist of the method: as §4

With `CC(C)(CC(O)(Cc1cc2ncncc2[nH]1)C(F)(F)F)c1ccc(F)cc1O` (racemic), the half-inhibitory concentration (IC50) at Progesterone receptor stood at 880 nM.
Take `CC(C)(CC(O)(Cc1cc2ncncc2[nH]1)C(F)(F)F)c1cc(Cl)cc2c1OCC2` (racemic): the IC50 at Progesterone receptor was found to be 1700 nM.
Regarding `Cc1ccc(F)cc1C(C)(C)C[C@@](O)(Cc1cc2nnccc2[nH]1)C(F)(F)F`, the half-life in data set [1] is 30 min. The Activity with Mus musculus [2] is recorded as -2%; in the data set on Mus musculus [3], -36%; in the data set on Mus musculus [8], -53%; with Mus musculus [9] it was 8%. The bioavailability in data set [4] came out at 9%. On Progesterone receptor, the IC50 is more than 2000 nM. In addition, the concentration in data set [5] peaked (Cmax) at 38.9 µM. Also, the ED50 in the data set on Mus musculus [6] is 3 mg/kg. The Vd in [7] is 3.7 L/kg. The compound also came in with a CL with Rattus norvegicus [10] of more than 100%.
As to `Cc1ccc(F)cc1C(C)(C)CC(O)(Cc1cc2nc(-c3ccccc3)ncc2[nH]1)C(F)(F)F` (racemic), the half-inhibitory concentration (IC50) on Progesterone receptor is more than 2000 nM.
In [11], `Cc1ccc(F)cc1C(C)(C)CC(O)(Cc1cc2nnccc2[nH]1)C(F)(F)F` (racemic) came in with a solubility of 2 µg/mL (≈ 5.06 µM). Also, on Progesterone receptor, the IC50 was more than 2000 nM. Besides, in [12], the Papp is 13 ×10⁻⁶ cm/s.
As to `Cc1ccc(F)cc1C(C)(C)CC(O)(Cc1cc2nc(-c3cccnc3)ncc2[nH]1)C(F)(F)F` (racemic), the IC50 at Progesterone receptor is more than 2000 nM.
Still for that read-out and setting: under `Cc1ccc(F)cc1C(C)(C)CC(O)(Cc1cc2nc(N3CCS(=O)(=O)CC3)ncc2[nH]1)C(F)(F)F` (racemic) stands more than 2000 nM.
As to `Cc1ccc(F)cc1C(C)(C)CC(O)(Cc1cc2cc(-c3ccccc3)nnc2[nH]1)C(F)(F)F` (racemic), the IC50 at Progesterone receptor is more than 2000 nM.
Turning to `Cc1ccc(F)cc1C(C)(C)C[C@@](O)(Cc1cc2ncncc2[nH]1)C(F)(F)F`, in the data set on Rattus norvegicus [13], the CL is 61%. In data set [4], this compound registered a bioavailability of 13%. Moreover, the IC50 at Progesterone receptor is more than 2000 nM. In data set [5], this compound registered a Cmax of 4.32 µM. This compound also gave a half-life in data set [14] of 36 min. For the same compound, the Activity is on record as -6% with Mus musculus [15], 17% in the data set with Mus musculus [16], -57% in the data set with Mus musculus [17] and -14% with Mus musculus [19]. Besides, the median effective dose (ED50) in the data set on Mus musculus [6] was 1 mg/kg. The Vd in [18] was 2.1 L/kg.
`Cc1ccc(F)cc1C(C)(C)CC(O)(Cc1cc2ncncc2[nH]1)C(F)(F)F` (racemic): in data set [11], the solubility stood at 11 µg/mL (≈ 27.8 µM). Further, the 50% inhibitory concentration (IC50) on Progesterone receptor is more than 2000 nM. Further, the Papp in data set [12] is 11 ×10⁻⁶ cm/s.

The values above are taken from ChEMBL document CHEMBL3124926, “Identification of highly efficacious glucocorticoid receptor agonists with a potential for reduced clinical bone side effects” (J Med Chem, 2014).
